For orientation: MIC means the smallest concentration in the dilution series that meets the test's criterion for growth inhibition.

The results in this text go back to ChEMBL document CHEMBL2146437, “Burkholdines from Burkholderia ambifaria: antifungal agents and possible virulence factors” (J Nat Prod, 2012).

Data set [1] has as its system Aspergillus niger. Kind of data set: Antifungal activity against Aspergillus niger. Type of data set: functional.
For a further data set, the system named is Saccharomyces cerevisiae. Briefly: Antifungal activity against Saccharomyces cerevisiae. It is filed as functional.
For a further data set, the system named is Candida albicans. Briefly: Antifungal activity against Candida albicans. Type of data set: functional.
Data set [2] in a line: Ratio of HC10 for sheep erythrocytes to MIC for Candida albicans. It is filed as functional.
The nature of data set [3]: Toxicity in sheep erythrocytes assessed as concentration required to achieve 10% hemolysis after 1 hr by serial dilution method. Type of data set: cell-based, Ovis aries. To be noted: erythrocyte. In short, it runs like this: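 Sheep erythrocytes as a 0.25% suspension in phosphate-buffered saline received compound in 2-fold serial dilutions and were held 1 h at 37 °C. Cells were then pelleted at 1000g for 5 min, and supernatant absorbance was read at 540 nm. The value is the concentration giving 10% hemolysis, reported as mean ± standard deviation of two independent measurements.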

Data set [4] concerns Aspergillus niger. Kind of data set: Ratio of amphotericin-B MIC to compound MIC for Aspergillus niger. Type of data set: functional.

Converted amounts (≈) assume the structure as drawn.

Turning to `CCCCCCCCCCC[C@H](O[C@@H]1OC[C@@H](O)[C@H](O)[C@H]1O)[C@H](O)[C@H](O)C[C@@H]1CC(=O)N[C@H](CO)C(=O)N[C@H]([C@H](O)c2ccc(O)cc2)C(=O)N[C@H](CC(N)=O)C(=O)NCC(=O)N[C@@H](CC(N)=O)C(=O)N[C@@H](CO)C(=O)N[C@@H]([C@H](O)C(N)=O)C(=O)N1`, the MIC worked out at 12.5 µg/mL (≈ 10.2 µM) with Aspergillus niger [1], 0.4 µg/mL (≈ 0.325 µM) against Saccharomyces cerevisiae and 12.5 µg/mL (≈ 10.2 µM) against Candida albicans. In addition, the Ratio in data set [2] was 1. Moreover, the HC10 in data set [3] was determined as 10 µg/mL.
As for `CCCCCCCCCCC[C@H](O)[C@H](O)[C@H](O)C[C@@H]1CC(=O)N[C@H](CO)C(=O)N[C@H]([C@H](O)c2ccc(O)cc2)C(=O)N[C@H](CC(N)=O)C(=O)NCC(=O)N[C@@H](CC(N)=O)C(=O)N[C@@H](CO)C(=O)N[C@@H]([C@H](O)C(N)=O)C(=O)N1` (relative stereo), the MIC in the data set on Aspergillus niger [1] was 1.6 µg/mL (≈ 1.46 µM); against Saccharomyces cerevisiae, 1.6 µg/mL (≈ 1.46 µM); with Candida albicans, 12.5 µg/mL (≈ 11.4 µM). In data set [2], the Ratio is on record as 0.4. In data set [3], the HC10 was determined as 4.5 µg/mL.
Consider `C[C@@H]1[C@H](O)[C@@H](C)/C=C/C=C/C=C/C=C/C=C/C=C/C=C/[C@H](O[C@@H]2O[C@H](C)[C@@H](O)[C@H](N)[C@@H]2O)C[C@@H]2O[C@](O)(C[C@@H](O)C[C@@H](O)[C@H](O)CC[C@@H](O)C[C@@H](O)CC(=O)O[C@H]1C)C[C@H](O)[C@H]2C(=O)O` [AMPHOTERICIN B], for which the MIC against Aspergillus niger [1], against Saccharomyces cerevisiae and against Candida albicans was 2.5 µg/mL (≈ 2.71 µM) throughout.
For the compound `CCCCCCCCCCC[C@H](O[C@H]1OC[C@@H](O)[C@H](O)[C@H]1O)[C@H](O)[C@H](O)C[C@@H]1CC(=O)N[C@H](CO)C(=O)N[C@H]([C@H](O)c2ccc(O)cc2)C(=O)N[C@H](CCN)C(=O)NCC(=O)N[C@@H](CC(N)=O)C(=O)N[C@@H](CO)C(=O)N[C@@H]([C@H](O)C(N)=O)C(=O)N1` [BURKHOLDINE 1215], the MIC in the data set on Aspergillus niger [1], against Saccharomyces cerevisiae and against Candida albicans was 0.15 µg/mL (≈ 0.123 µM) throughout. The Ratio in data set [2] came out at 33. Further, in data set [3], the HC10 amounted to 5 µg/mL.
Turning to `CCCCCCCCCCC[C@H](O[C@@H]1OC[C@@H](O)[C@H](O)[C@H]1O)[C@H](O)[C@H](O)C[C@@H]1CC(=O)N[C@H](CO)C(=O)N[C@H]([C@H](O)c2ccc(O)cc2)C(=O)N[C@H](CCN)C(=O)NCC(=O)N[C@@H](CC(N)=O)C(=O)N[C@@H](CO)C(=O)N[C@@H](CC(N)=O)C(=O)N1` [BURKHOLDINES 1119], the minimal inhibitory concentration (MIC) worked out at 0.1 µg/mL (≈ 0.0833 µM) in the data set on Aspergillus niger [1], 0.1 µg/mL (≈ 0.0833 µM) in the data set with Saccharomyces cerevisiae and 0.4 µg/mL (≈ 0.333 µM) in the data set on Candida albicans. Moreover, the Ratio in data set [2] turned out to be 38; with Aspergillus niger [4], 25. Also, the HC10 in data set [3] was 15 µg/mL.
Turning to `CCCCCCCCCCC[C@H](O[C@@H]1OC[C@@H](O)[C@H](O)[C@H]1O)[C@H](O)[C@H](O)C[C@@H]1CC(=O)N[C@H](CO)C(=O)N[C@H]([C@H](O)c2ccc(O)cc2)C(=O)N[C@H](CC(N)=O)C(=O)NCC(=O)N[C@@H](CC(N)=O)C(=O)N[C@@H](CO)C(=O)N[C@@H](CC(N)=O)C(=O)N1` [BURKHOLDINES 1213], the minimal inhibitory concentration (MIC) was 2 µg/mL (≈ 1.65 µM) in the data set with Aspergillus niger [1], 2 µg/mL (≈ 1.65 µM) with Saccharomyces cerevisiae and 31 µg/mL (≈ 25.5 µM) against Candida albicans. Besides, the Ratio in data set [2] stood at 1. Moreover, in data set [3], the HC10 amounted to 37 µg/mL.
